The values below come from publication PMC2992437 (ACS chemical neuroscience, 2010).

Molecules are shown by their SMILES. Like-named read-outs stand apart in the source and are kept apart here.

The test system of assay [1] is NPS induced hyperlocomotion. Conditions: cited from earlier work.
Assay [2] deals with T1, NPSR (Homo sapiens, UniProt Q6W5P4).
T1 sequence (Q6W5P4 1-371): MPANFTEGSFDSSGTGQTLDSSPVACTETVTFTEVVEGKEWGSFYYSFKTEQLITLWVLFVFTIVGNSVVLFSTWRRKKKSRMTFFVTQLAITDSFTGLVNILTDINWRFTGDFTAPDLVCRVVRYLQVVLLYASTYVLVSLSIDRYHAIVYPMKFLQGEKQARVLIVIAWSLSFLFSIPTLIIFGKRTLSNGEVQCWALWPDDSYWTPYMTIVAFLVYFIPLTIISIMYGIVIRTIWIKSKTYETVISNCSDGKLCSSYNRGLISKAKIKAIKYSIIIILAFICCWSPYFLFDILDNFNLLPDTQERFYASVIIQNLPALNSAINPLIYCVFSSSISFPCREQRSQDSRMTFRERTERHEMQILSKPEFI
Nature of the assay: Radioligand binding assay, displacement of [125I]Y10-NPS on CHO-NPSR cells. In a few lines: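 Whole CHO-NPSR cells at about 95% confluence were washed with PBS. They were then incubated for 90 min at room temperature in DMEM with 0.1% BSA, 0.15 nM [125I]Y10-NPS and increasing concentrations of unlabeled human NPS or test compound. Nonspecific binding was taken with 1 μM NPS. Cells were washed in ice-cold PBS, lysed in 1 N NaOH and gamma-counted. Experiments were run in duplicate.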
On the technique in general: Loss of bound radioactivity is the signal in a displacement assay; it reports binding, not function.

The target of assay [3] is T1, NPSR. Nature of the assay: Intracellular calcium assay. The assay is classed as cell-based. Background: Calcium assays in cells follow changes in intracellular calcium, usually with a dye or a luminescent sensor.
Assay [4] deals with T1, NPSR. Nature of the assay: cAMP assay. It is filed as cell-based. Particulars: Table 5. In general terms: cAMP levels reflect the balance of adenylyl cyclase and phosphodiesterase activity.

On to `O=C1OC(c2ccccc2)(c2ccccc2)N2CCN(C(=O)NCc3ccc(F)cc3)CC12` (centres unmarked) [Compound 1, N-(4-fluorobenzyl)-1-oxo-3,3-diphenyltetrahydro-1H-oxazolo[3,4-a]pyrazine-7(3H)-carboxamide], for which, in assay [1] (mice), the “effect on NPS induced hyperlocomotion” value was “partially reduce the NPS induced hyperlocomotion”.
As for `CCC(C)(CCN1CCOCC1)N(Cc1cc2ccccc2n(C)c1=O)C(=O)C1CCCCC1` (centres unmarked) [Compound 2, N-(3-methyl-1-morpholinopentan-3-yl)-N-((1-methyl-2-oxo-1,2-dihydroquinolin-3-yl)methyl)cyclohexanecarboxamide], the “effect on NPS induced hyperlocomotion” value in assay [1] (initial pharmacological results) is recorded as “capacity to reduce the NPS induced hyperlocomotion”.
Compound `COc1ccc(C2c3c(ncn(CCN4CCOCC4)c3=N)Oc3ccc4ccccc4c32)cc1OC` (centres unmarked) [Compound 3a, 10-(2-morpholinoethyl)-12-(3,4-dimethoxyphenyl)-12H-naphtho[1',2':5,6]pyrano[2,3-d]pyrimidin-11-imine] had a Ki at NPSR [2] of 210 nM. In other words, the sub-micromolar range.
Consider `COc1ccc(C2c3c(N)nc(Cc4ccccc4)nc3Oc3ccc4ccccc4c32)cc1OC` (centres unmarked) [Compound 10a], for which the concentration for half-maximal inhibition (IC50) at NPSR [3] was above 30000 nM.
Take `COc1cccc(C2c3c(ncn(-c4ccccc4C#N)c3=N)Oc3ccc4ccccc4c32)c1` (centres unmarked) [Compound 3aa, 10-(2-Cyanophenyl)-12-(3-methoxyphenyl)-12H-naphtho[1',2':5,6]pyrano[2,3-d]pyrimidin-11-imine]: the “cAMP activity (in words)” value at NPSR [4] is listed as “no cAMP activity”.

One may read the Ki as the dissociation constant of the complex between target and ligand, obtained from inhibition or displacement. Read a high Ki as lower affinity. As a reminder, the IC50 is the concentration needed to halve the response being measured.
